Laboratory results taken from ChEMBL document CHEMBL1147968, “Novel lbeta-methylcarbapenems having cyclic sulfonamide moieties: synthesis and evaluation of in vitro antibacterial activity” (2007).
≈ marks a conversion by molar mass, not a printed value.

Legend:
[1] = tested on: Priestia megaterium; assay: Antibacterial activity against Bacillus megaterium after 18 to 24 hrs by agar dilution method; type: functional
Summary of the method: (§1)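 MICs were determined by agar dilution on test agar. An overnight tryptosoy broth culture was diluted in the same broth to about 10⁶ cells/mL and spotted with an inoculating device onto agar containing serial twofold dilutions of compound. Plates were incubated at 37 °C for 18–20 h, and the MIC was the lowest concentration with no visible growth.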

[2] = tested on: Micrococcus luteus; assay: Antibacterial activity against Micrococcus luteus ATCC 9341 after 18 to 24 hrs by agar dilution method; type: functional; summary of the method: as §1
[3] = tested on: Pseudomonas aeruginosa; assay: Antibacterial activity against Pseudomonas aeruginosa 77/2 after 18 to 24 hrs by agar dilution method; type: functional; summary of the method: as §1
[4] = tested on: Staphylococcus; assay: Antibacterial activity against coagulase negative Staphylococcus after 18 to 24 hrs by agar dilution method; type: functional
Summary of the method: (§2)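 Agar dilution on test agar holding serial twofold dilutions of compound. Overnight tryptosoy broth cultures were diluted in the same broth to about 10⁶ cells/mL and spotted with an inoculating device. Plates were incubated at 37 °C for 18–20 h.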

[5] = Antibacterial activity against Salmonella oranienburg after 18 to 24 hrs by agar dilution method; type: functional, Salmonella enterica subsp. enterica serovar Oranienburg; details: Salmonella enterica; summary of the method: as §1
[6] = tested on: Proteus mirabilis; assay: Antibacterial activity against Proteus mirabilis 174/3 after 18 to 24 hrs by agar dilution method; type: functional; summary of the method: as §1
[7] = tested on: Escherichia coli; assay: Antibacterial activity against Escherichia coli 0114 after 18 to 24 hrs by agar dilution method; type: functional; summary of the method: as §1
[8] = tested on: Pseudomonas aeruginosa; assay: Antibacterial activity against Pseudomonas aeruginosa 9027 after 18 to 24 hrs by agar dilution method; type: functional; summary of the method: as §1
[9] = tested on: Klebsiella pneumoniae; assay: Antibacterial activity against Klebsiella pneumoniae 477 after 18 to 24 hrs by agar dilution method; type: functional; summary of the method: as §1
[10] = tested on: Salmonella typhi; assay: Antibacterial activity against Salmonella typhi after 18 to 24 hrs by agar dilution method; type: functional, Salmonella enterica subsp. enterica serovar Typhi; details: Salmonella enterica
Summary of the method: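 Agar dilution on test agar with serial twofold dilutions of compound. Overnight tryptosoy broth cultures diluted in the same broth to about 10⁶ cells/mL, then applied with an inoculating device. Plates incubated at 37 °C for 18–20 h.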

[11] = tested on: Streptococcus agalactiae; assay: Antibacterial activity against Streptococcus agalactiae 32 after 18 to 24 hrs by agar dilution method; type: functional; summary of the method: as §1
[12] = tested on: Streptococcus pneumoniae; assay: Antibacterial activity against Streptococcus pneumoniae 0025 after 18 to 24 hrs by agar dilution method; type: functional; summary of the method: as §1
[13] = tested on: Trueperella pyogenes; assay: Antibacterial activity against Corynebacterium pyogenes after 18 to 24 hrs by agar dilution method; type: functional; summary of the method: as §1
[14] = tested on: Enterococcus durans; assay: Antibacterial activity against Streptococcus durans D after 18 to 24 hrs by agar dilution method; type: functional; summary of the method: as §1
[15] = tested on: Streptococcus pyogenes; assay: Antibacterial activity against Streptococcus pyogenes 9889 after 18 to 24 hrs by agar dilution method; type: functional; summary of the method: as §2
[16] = tested on: Serratia marcescens; assay: Antibacterial activity against Serratia marcescens 370 after 18 to 24 hrs by agar dilution method; type: functional; summary of the method: as §1
[17] = tested on: Serratia marcescens; assay: Antibacterial activity against Serratia marcescens 6093 after 18 to 24 hrs by agar dilution method; type: functional; summary of the method: as §1
[18] = tested on: Citrobacter freundii; assay: Antibacterial activity against Citrobacter freundii 323 after 18 to 24 hrs by agar dilution method; type: functional; summary of the method: as §1
[19] = tested on: Pseudomonas aeruginosa; assay: Antibacterial activity against Pseudomonas aeruginosa 880/2 after 18 to 24 hrs by agar dilution method; type: functional; summary of the method: as §1
[20] = Antibacterial activity against Salmonella give after 18 to 24 hrs by agar dilution method; type: functional, Salmonella enterica subsp. enterica serovar Give; details: Salmonella enterica; summary of the method: as §1
[21] = tested on: Enterobacter cloacae; assay: Antibacterial activity against Enterobacter cloacae after 18 to 24 hrs by agar dilution method; type: functional; summary of the method: as §1
[22] = tested on: Proteus mirabilis; assay: Antibacterial activity against Proteus mirabilis 112/3 after 18 to 24 hrs by agar dilution method; type: functional; summary of the method: as §1
[23] = tested on: Proteus vulgaris; assay: Antibacterial activity against Proteus vulgaris 868 after 18 to 24 hrs by agar dilution method; type: functional; summary of the method: as §1
[24] = tested on: Enterococcus faecalis; assay: Antibacterial activity against Enterococcus faecalis 2347 after 18 to 24 hrs by agar dilution method; type: functional; summary of the method: as §1
[25] = tested on: Burkholderia cepacia; assay: Antibacterial activity against Pseudomonas cepacia after 18 to 24 hrs by agar dilution method; type: functional; summary of the method: as §1
[26] = tested on: Klebsiella pneumoniae; assay: Antibacterial activity against Klebsiella pneumoniae 523 after 18 to 24 hrs by agar dilution method; type: functional; summary of the method: as §1
[27] = tested on: Escherichia coli; assay: Antibacterial activity against Escherichia coli 086 after 18 to 24 hrs by agar dilution method; type: functional; summary of the method: as §1
[28] = tested on: Salmonella typhimurium; assay: Antibacterial activity against Salmonella Typhimurium after 18 to 24 hrs by agar dilution method; type: functional, Salmonella enterica subsp. enterica serovar Typhimurium; details: Salmonella enterica; summary of the method: as §1
[29] = tested on: Staphylococcus aureus; assay: Antibacterial activity against Staphylococcus aureus giorgio after 18 to 24 hrs by agar dilution method; type: functional; summary of the method: as §1
[30] = tested on: Escherichia coli; assay: Antibacterial activity against Escherichia coli 04 after 18 to 24 hrs by agar dilution method; type: functional; summary of the method: as §1
[31] = tested on: Escherichia coli; assay: Antibacterial activity against Escherichia coli 0126 after 18 to 24 hrs by agar dilution method; type: functional; summary of the method: as §1
[32] = tested on: Staphylococcus aureus; assay: Antibacterial activity against Staphylococcus aureus 209P after 18 to 24 hrs by agar dilution method; type: functional; summary of the method: as §1
[33] = tested on: Salmonella; assay: Antibacterial activity against Salmonella orion after 18 to 24 hrs by agar dilution method; type: functional; summary of the method: as §1
[34] = tested on: Serratia marcescens; assay: Antibacterial activity against Serratia marcescens 3349 after 18 to 24 hrs by agar dilution method; type: functional; summary of the method: as §1
[35] = tested on: Pseudomonas aeruginosa; assay: Antibacterial activity against Pseudomonas aeruginosa 5455 after 18 to 24 hrs by agar dilution method; type: functional; summary of the method: as §1
[36] = tested on: Corynebacterium diphtheriae; assay: Antibacterial activity against Corynebacterium diphtheriae after 18 to 24 hrs by agar dilution method; type: functional; summary of the method: as §1
[37] = tested on: Streptococcus agalactiae; assay: Antibacterial activity against Streptococcus agalactiae B after 18 to 24 hrs by agar dilution method; type: functional; summary of the method: as §1
[38] = tested on: Pasteurella multocida; assay: Antibacterial activity against Pasteurella multocida after 18 to 24 hrs by agar dilution method; type: functional; summary of the method: as §1
[39] = tested on: Staphylococcus aureus; assay: Antibacterial activity against Staphylococcus aureus 503 after 18 to 24 hrs by agar dilution method; type: functional; summary of the method: as §1
[40] = tested on: Pseudomonas aeruginosa; assay: Antibacterial activity against Pseudomonas aeruginosa 110/2 after 18 to 24 hrs by agar dilution method; type: functional; summary of the method: as §1
[41] = tested on: Escherichia coli; assay: Antibacterial activity against Escherichia coli V6311/65 after 18 to 24 hrs by agar dilution method; type: functional; summary of the method: as §1
[42] = tested on: Providencia rettgeri; assay: Antibacterial activity against Proteus rettgeri 936 after 18 to 24 hrs by agar dilution method; type: functional; summary of the method: as §1
[43] = tested on: Escherichia coli; assay: Antibacterial activity against Escherichia coli TEM after 18 to 24 hrs by agar dilution method; type: functional; summary of the method: as §1
[44] = tested on: Enterobacter cloacae; assay: Antibacterial activity against Enterobacter cloacae 417 after 18 to 24 hrs by agar dilution method; type: functional; summary of the method: as §1
[45] = tested on: Serratia marcescens; assay: Antibacterial activity against Serratia marcescens 14273 after 18 to 24 hrs by agar dilution method; type: functional; summary of the method: as §1
[46] = tested on: Staphylococcus aureus; assay: Antibacterial activity against Staphylococcus aureus 1218 after 18 to 24 hrs by agar dilution method; type: functional; summary of the method: as §1
[47] = tested on: Haemophilus influenzae; assay: Antibacterial activity against Haemophilus influenzae 1210 after 18 to 24 hrs by agar dilution method; type: functional; summary of the method: as §1
[48] = tested on: Providencia rettgeri; assay: Antibacterial activity against Proteus rettgeri 937 after 18 to 24 hrs by agar dilution method; type: functional; summary of the method: as §1
[49] = tested on: Enterobacter cloacae; assay: Antibacterial activity against Enterobacter cloacae 34 after 18 to 24 hrs by agar dilution method; type: functional; summary of the method: as §1
[50] = tested on: Bacillus subtilis; assay: Antibacterial activity against Bacillus subtilis ATCC 6633 after 18 to 24 hrs by agar dilution method; type: functional; summary of the method: as §1
[51] = tested on: Escherichia coli; assay: Antibacterial activity against Escherichia coli 1507 after 18 to 24 hrs by agar dilution method; type: functional; summary of the method: as §1
[52] = tested on: Acinetobacter baumannii; assay: Antibacterial activity against Acinetobacter baumannii 2289 after 18 to 24 hrs by agar dilution method; type: functional; summary of the method: as §1

## C[C@@H](O)[C@H]1C(=O)N2C(C(=O)O)=C(S[C@@H]3CN[C@H](C(=O)N(C)C)C3)[C@H](C)[C@H]12 [MEROPENEM]
[1]
  MIC: 0.05 µg/mL (≈ 0.13 µM)
[2]
  MIC: 0.05 µg/mL (≈ 0.13 µM)
[3]
  MIC: 0.8 µg/mL (≈ 2.09 µM)
[4]
  MIC: 0.098 µg/mL (≈ 0.256 µM)
[5]
  MIC: 0.05 µg/mL (≈ 0.13 µM)
[6]
  MIC: 0.1 µg/mL (≈ 0.261 µM)
[7]
  MIC: 0.02 µg/mL (≈ 0.0522 µM)
[8]
  MIC: 0.4 µg/mL (≈ 1.04 µM)
[9]
  MIC: 0.05 µg/mL (≈ 0.13 µM)
[10]
  MIC: 0.01 µg/mL (≈ 0.0261 µM)
[11]
  MIC: 0.049 µg/mL (≈ 0.128 µM)
[12]
  MIC: 0.01 µg/mL (≈ 0.0261 µM)
[13]
  MIC: 0.05 µg/mL (≈ 0.13 µM)
[14]
  MIC: 0.8 µg/mL (≈ 2.09 µM)
[15]
  MIC: 0.013 µg/mL (≈ 0.0339 µM)
[16]
  MIC: 0.05 µg/mL (≈ 0.13 µM)
[17]
  MIC: 0.05 µg/mL (≈ 0.13 µM)
[18]
  MIC: 0.025 µg/mL (≈ 0.0652 µM)
[19]
  MIC: 0.2 µg/mL (≈ 0.522 µM)
[20]
  MIC: 0.02 µg/mL (≈ 0.0522 µM)
[21]
  MIC: 0.01 µg/mL (≈ 0.0261 µM)
[22]
  MIC: 0.1 µg/mL (≈ 0.261 µM)
[23]
  MIC: 0.1 µg/mL (≈ 0.261 µM)
[24]
  MIC: 12.5 µg/mL (≈ 32.6 µM)
[25]
  MIC: 0.4 µg/mL (≈ 1.04 µM)
[26]
  MIC: 0.025 µg/mL (≈ 0.0652 µM)
[27]
  MIC: 0.05 µg/mL (≈ 0.13 µM)
[28]
  MIC: 0.05 µg/mL (≈ 0.13 µM)
[29]
  MIC: 0.1 µg/mL (≈ 0.261 µM)
[30]
  MIC: 0.049 µg/mL (≈ 0.128 µM)
[31]
  MIC: 0.05 µg/mL (≈ 0.13 µM)
[32]
  MIC: 0.1 µg/mL (≈ 0.261 µM)
[33]
  MIC: 0.1 µg/mL (≈ 0.261 µM)
[34]
  MIC: 0.049 µg/mL (≈ 0.128 µM)
[35]
  MIC: 1.56 µg/mL (≈ 4.08 µM)
[36]
  MIC: 0.02 µg/mL (≈ 0.0522 µM)
[37]
  MIC: 0.05 µg/mL (≈ 0.13 µM)
[38]
  MIC: 0.05 µg/mL (≈ 0.13 µM)
[39]
  MIC: 0.05 µg/mL (≈ 0.13 µM)
[40]
  MIC: 0.4 µg/mL (≈ 1.04 µM)
[41]
  MIC: 0.01 µg/mL (≈ 0.0261 µM)
[42]
  MIC: 0.1 µg/mL (≈ 0.261 µM)
[43]
  MIC: 0.02 µg/mL (≈ 0.0522 µM)
[44]
  MIC: 0.01 µg/mL (≈ 0.0261 µM)
[45]
  MIC: 0.2 µg/mL (≈ 0.522 µM)
[46]
  MIC: 6.25 µg/mL (≈ 16.3 µM)
[47]
  MIC: 3.12 µg/mL (≈ 8.15 µM)
[48]
  MIC: 0.05 µg/mL (≈ 0.13 µM)
[49]
  MIC: 0.025 µg/mL (≈ 0.0652 µM)
[50]
  MIC: 0.05 µg/mL (≈ 0.13 µM)
[51]
  MIC: 0.02 µg/mL (≈ 0.0522 µM)
[52]
  MIC: 12.5 µg/mL (≈ 32.6 µM)
